{"data": "Published values from different studies"}
{"Compound": "O=c1cc(-c2ccccc2)oc2c(O)c(O)ccc12", "system": "male CD-1 mouse, brain", "setting": "oral, 50 mg/kg, 30 min", "concentration": "18 ng/g"}
{"Compound": "Cc1ccc([N+](=O)[O-])cc1S(=O)(=O)n1c(C)nc2ccccc21", "system": "mouse, liver", "setting": "intraperitoneal, 30 mg/kg, 24 h", "concentration": "3100 nM"}
{"Compound": "C[C@]12C[C@@]34C=CC(=O)[C@@](C)(CCC(=O)Nc5c(O)ccc(C(=O)O)c5O)[C@@H]3[C@H](C[C@@H]1C4)O2", "system": "male C57BL/6 mouse, plasma", "setting": "intravenous, 3 mg/kg, 5 min, single dose", "concentration": "20000 nM"}
{"Compound": "O=C(O)C1CCN(c2ncc(-c3ccc4c(c3)OCCCO4)s2)CC1", "system": "male Swiss mouse, plasma", "setting": "oral, 30 mg/kg, 2 h, single dose", "concentration": "5990 ng/mL"}
{"Compound": "CC(C)CN(C[C@@H](O)[C@H](Cc1ccccc1)NC(=O)O[C@H]1CO[C@H]2OCC[C@H]21)S(=O)(=O)c1ccc(N)cc1", "system": "BALB/c mouse, plasma", "setting": "intravenous, 2.5 mg/kg, 12 h", "concentration": "0.33 ng/mL"}
{"Compound": "O=c1nc(N2CCN(CC3CCCCC3)CC2)sc2c([N+](=O)[O-])cc(C(F)(F)F)cc12", "system": "CD-1 mouse, lung", "setting": "oral, 100 mg/kg, 4 h", "concentration": "620 ng/mL"}
{"Compound": "CC(C)Cc1nn(C)c(=O)c2c(SCCCO)n(Cc3cccc4ccccc34)cc12", "system": "mouse, lung", "setting": "intraperitoneal, 20 mg/kg, 7 days, single dose", "concentration": "0 nM"}
{"Compound": "CC(C)(Nc1nc(-c2ccccn2)nc2ccccc12)c1ccccn1", "system": "female BALB/c mouse, plasma", "setting": "intravenous, 1 mg/kg, 1 h", "concentration": "487 ng/mL"}
{"Compound": "O=S(=O)(c1cccc(C(F)(F)F)c1)N1CCc2ccc(OCc3c(Cl)cncc3Cl)cc21", "system": "mouse, plasma", "setting": "intraperitoneal, 10 mg/kg, 2 h", "concentration": "890 nM"}
{"Compound": "COc1cc(F)c([C@@H]2CNC(=O)[C@H]2NC(=O)Nc2ccccc2)c(F)c1", "system": "C57BL/6 mouse, plasma", "setting": "oral, 3 mg/kg, 1 h", "concentration": "107 nM"}
{"Compound": "CC(C)Oc1cccc(-c2cnc(N3CCC(C(N)=O)CC3)s2)c1", "system": "male Swiss mouse, plasma", "setting": "oral, 30 mg/kg, 30 min, single dose", "concentration": "416 ng/mL"}
{"Compound": "O=S(=O)(c1cccc(C(F)(F)F)n1)N1CCc2ccc(OCc3c(F)cccc3Cl)cc21", "system": "mouse, plasma", "setting": "intraperitoneal, 10 mg/kg, 4 h", "concentration": "120 nM"}
{"Compound": "CC(C)(C)c1cc(NC(=O)Nc2ccc(Oc3ccnc4[nH]c(=O)cnc34)cc2F)n(-c2ccccc2)n1", "system": "BALB/c mouse, plasma", "setting": "oral, 10 mg/kg/day, 24 h", "concentration": "~1000 nM"}
{"Compound": "Cc1c2ccnc(C(=O)N[C@H](C)CN(C)C)c2cc2c3cc(O)ccc3n(C)c12", "system": "male C57BL/6 mouse, plasma", "setting": "intraperitoneal, 10 mg/kg, 2 h, single dose", "concentration": "80 nM"}
{"Compound": "O=S(=O)(c1cccc(C(F)(F)F)c1)N1CCc2ccc(OCc3c(F)cncc3Cl)cc21", "system": "mouse, plasma", "setting": "intraperitoneal, 10 mg/kg, 4 h", "concentration": "210 nM"}
{"Compound": "Cc1ccc(-c2cccc3cnc(Nc4ccc(C(=O)N5CCOCC5)cc4)nc23)cn1", "system": "mouse, plasma", "setting": "intraperitoneal, 10 mg/kg, 2 h", "concentration": "0 nM"}
{"Compound": "O=S(=O)(c1cccc(C(F)(F)F)c1)N1c2cc(OCc3c(Cl)cncc3Cl)ccc2CC1C(F)(F)F (stereo not shown)", "system": "mouse, plasma", "setting": "intraperitoneal, 10 mg/kg, 4 h", "concentration": "160 nM"}
{"Compound": "COc1ccc2[nH]c3c(C)c4ccnc(C(=O)N[C@H](C)CN(C)C)c4cc3c2c1", "system": "male C57BL/6 mouse, brain", "setting": "intraperitoneal, 10 mg/kg, 2 h, single dose", "concentration": "260 nM"}
{"Compound": "c1ccc(-c2nc(N3CCC(c4ccccn4)C3)c3ccccc3n2)nc1 (stereo not shown)", "system": "female BALB/c mouse, plasma", "setting": "oral, 50 mg/kg, 2 h", "concentration": "2730 ng/mL"}
{"Compound": "O=S(=O)(c1ccc(-c2ccc3nccc(Nc4ccncn4)c3c2)cc1)N1CCOCC1", "system": "female BALB/c mouse, plasma", "setting": "intraperitoneal, 10 mg/kg, 15 min", "concentration": "4460 ng/mL"}
{"Compound": "CN(C(=O)n1cnc(-c2ccc[n+]([O-])c2)c1)C1CCCCC1", "system": "male CD-1 mouse, plasma", "setting": "oral, 10 mg/kg, 8 h", "concentration": "83 ng/mL"}
{"Compound": "CN(C)c1ncnc2[nH]cc(-c3cccc(Cl)c3)c12", "test": "mass spectrometry", "system": "female C57BL/6 mouse, plasma", "setting": "intraperitoneal, 20 mg/kg, 30 min, single dose", "concentration": "8700 nM"}
